Source: ChEMBL document CHEMBL1134357, “Heterobifunctional ligands: practical chemoenzymatic synthesis of a cell adhesive glycopeptide that interacts with both selectins and integrins” (J Med Chem, 2001)

Columns and labels:
[1] = Association constant of compound against selectin P was determined
Outline: (§1)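 SPR (IAsys): recombinant soluble human E-, P- or L-selectin is coupled to a BS3-activated aminosilane cuvette and the surface blocked with BSA. Binding is run in 10 mM PBS, 1 mM CaCl2, pH 7.2, at 25 °C. Ligand solution (0.01 mL into 0.2 mL total) is monitored for 20 min, and kinetic and equilibrium constants are derived from the binding curves.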

[2] = Association constant of compound against selectin L was determined; outline: as §1
[3] = Association constant of compound against selectin E was determined; outline: as §1
[4] = Dissociation constant of compound against selectin L was determined; outline: as §1
[5] = biological target: T1, L-selectin (Homo sapiens) (UniProt P14151); assay: Binding affinity of compound against selectin L was determined; outline: as §1
T1 sequence (whole entry): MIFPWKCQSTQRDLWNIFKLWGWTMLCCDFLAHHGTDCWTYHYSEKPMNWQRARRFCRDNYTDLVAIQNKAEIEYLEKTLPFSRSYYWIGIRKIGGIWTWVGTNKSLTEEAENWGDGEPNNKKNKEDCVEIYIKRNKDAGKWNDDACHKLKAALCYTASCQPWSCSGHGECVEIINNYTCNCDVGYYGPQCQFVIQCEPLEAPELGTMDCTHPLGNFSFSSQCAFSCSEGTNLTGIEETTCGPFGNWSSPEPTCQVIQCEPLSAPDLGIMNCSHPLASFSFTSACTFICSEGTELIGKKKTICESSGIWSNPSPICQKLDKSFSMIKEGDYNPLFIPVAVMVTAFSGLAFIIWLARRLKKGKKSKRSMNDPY

[6] = biological target: T2, P-selectin (Homo sapiens) (UniProt P16109); assay: Binding affinity of compound against selectin P was determined; outline: as §1
T2 sequence (whole entry): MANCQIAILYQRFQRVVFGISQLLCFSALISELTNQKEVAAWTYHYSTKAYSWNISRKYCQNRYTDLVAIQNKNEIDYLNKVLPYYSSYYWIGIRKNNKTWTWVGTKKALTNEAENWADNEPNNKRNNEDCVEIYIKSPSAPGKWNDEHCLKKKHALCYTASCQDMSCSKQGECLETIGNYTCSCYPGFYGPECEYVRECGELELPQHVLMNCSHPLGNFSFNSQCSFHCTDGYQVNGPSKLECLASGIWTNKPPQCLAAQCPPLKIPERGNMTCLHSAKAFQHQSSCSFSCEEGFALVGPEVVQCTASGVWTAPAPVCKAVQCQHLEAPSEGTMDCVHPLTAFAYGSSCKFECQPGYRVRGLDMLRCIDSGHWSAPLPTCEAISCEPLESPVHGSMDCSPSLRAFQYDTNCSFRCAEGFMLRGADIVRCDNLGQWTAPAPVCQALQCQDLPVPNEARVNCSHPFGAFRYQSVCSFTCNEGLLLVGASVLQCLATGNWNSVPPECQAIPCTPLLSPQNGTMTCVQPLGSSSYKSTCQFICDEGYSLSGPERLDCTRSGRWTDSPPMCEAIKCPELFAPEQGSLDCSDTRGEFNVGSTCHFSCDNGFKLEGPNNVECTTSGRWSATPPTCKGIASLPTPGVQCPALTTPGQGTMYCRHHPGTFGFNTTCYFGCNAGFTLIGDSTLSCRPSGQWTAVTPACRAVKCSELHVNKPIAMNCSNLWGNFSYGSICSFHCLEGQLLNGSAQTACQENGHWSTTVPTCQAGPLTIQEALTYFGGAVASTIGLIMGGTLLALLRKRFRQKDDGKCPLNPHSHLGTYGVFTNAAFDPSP

[7] = Dissociation constant of compound against selectin P was determined; outline: as §1
[8] = biological target: T3, E-selectin (Homo sapiens) (UniProt P16581); assay: Binding affinity of compound against selectin E was determined; outline: as §1
T3 sequence (whole entry): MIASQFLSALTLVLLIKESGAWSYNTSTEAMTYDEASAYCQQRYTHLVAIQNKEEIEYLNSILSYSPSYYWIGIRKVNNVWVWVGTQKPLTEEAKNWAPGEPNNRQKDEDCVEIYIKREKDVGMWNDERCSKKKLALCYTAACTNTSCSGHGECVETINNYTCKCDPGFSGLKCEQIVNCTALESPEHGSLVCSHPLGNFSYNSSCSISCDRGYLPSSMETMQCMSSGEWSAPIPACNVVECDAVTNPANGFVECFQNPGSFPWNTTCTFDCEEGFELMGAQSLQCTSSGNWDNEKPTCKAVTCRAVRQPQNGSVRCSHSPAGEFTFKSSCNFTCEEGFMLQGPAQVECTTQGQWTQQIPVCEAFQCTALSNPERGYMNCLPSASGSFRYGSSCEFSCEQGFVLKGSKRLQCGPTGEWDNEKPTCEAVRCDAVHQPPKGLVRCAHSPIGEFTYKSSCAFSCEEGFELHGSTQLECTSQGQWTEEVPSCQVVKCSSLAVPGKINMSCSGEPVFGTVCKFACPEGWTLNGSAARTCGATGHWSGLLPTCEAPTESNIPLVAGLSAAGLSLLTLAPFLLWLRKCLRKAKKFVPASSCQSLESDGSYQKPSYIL

[9] = Dissociation constant of compound against selectin E was determined; outline: as §1

Compound	K ass [1]	K ass [2]	K ass [3]	K diss [4]	Ka [5]	Ka [6]	K diss [7]	Ka [8]	K diss [9]
NC(N)=NCCC[C@H](N)C(=O)NCC(=O)N[C@@H](CC(=O)O)C(=O)N[C@@H](CO)C(=O)O	89.1 M⁻¹ s⁻¹	4.1 M⁻¹ s⁻¹	4 M⁻¹ s⁻¹						
N=C(N)NCCC[C@H](N)C(=O)NCC(=O)N[C@@H](CC(=O)O)C(=O)N[C@@H](CO)C(=O)O				0.00077 s⁻¹	5400 M⁻¹	97000 M⁻¹	0.00092 s⁻¹	6100 M⁻¹	0.00066 s⁻¹
CC(=O)N[C@H]1[C@H]([C@H](O)[C@H](O)CO)O[C@@](O[C@H]2[C@@H](O)[C@@H](CO)O[C@@H](O[C@@H]([C@H](O[C@@H]3O[C@@H](C)[C@@H](O)[C@@H](O)[C@@H]3O)[C@H](C=O)NC(C)=O)[C@H](O)CO)[C@@H]2O)(C(=O)O)C[C@@H]1O [SIALYL LEWIS X]	229.6 M⁻¹ s⁻¹	312.7 M⁻¹ s⁻¹	21.1 M⁻¹ s⁻¹	0.36 s⁻¹	870 M⁻¹	880000 M⁻¹	0.00026 s⁻¹	12000 M⁻¹	0.0017 s⁻¹
